Shown are actives, neighbours in structure and some others; about 2.3% of the full set was active somewhere.
SUMO1 PPI mod: modulators of human SUMO1-mediated protein-protein interactions; SUMO1 binding to a labelled peptide, TR-FRET, 1 h; inhibition, % at 20 µM; hit rate 0.33% among 360,000; AID 602429; in the data active = inhibition above about 37%
LMPTP inh: LMPTP (human) inhibition; P24666; recombinant LMPTP-A, OMFP fluorogenic substrate, fluorescence intensity; inhibition, % at 20 µM; hit rate 0.22% among 360,000; AID 651560;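 active = compounds that cut the enzyme signal by at least half of the control window in the single-dose screen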;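 note: plate controls were DMSO wells with enzyme plus substrate for no effect and substrate without enzyme for full effect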
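Buffer or medium: Bis-Tris pH 6.0, DTT, detergent; Assay system: LMPTP-A enzyme; Quantity: 0.625 nM enzyme; Detection: endpoint fluorescence intensity; Times: 50 min dark incubation at room temperature; Controls: substrate-only low control, DMSO enzyme-plus-substrate high control; Doses: single 20 µM dose; Read-out: percent inhibition versus substrate-only and uninhibited controls; Reagent: 400 µM OMFP.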
Rpn11 block: blocks the human proteasome subunit Rpn11; hit rate 0.59% among 360,000; inhibition, % at 20 µM; human 26S proteasome, Ub4-pepOG fluorescence polarization; 20S core pre-blocked with epoxomicin; O00487;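 active = inhibition at 20 µM, scaled to each plate's controls, above about 33%, limit read from the data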
Scp-1 inhibitor: Scp-1 (human) phosphatase inhibition | inhibition, % at 20 µM | Recombinant Scp1, phosphopeptide, malachite green phosphate absorbance | Q9GZU7 | hit rate 0.88% among 340,000;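 active = inhibition above about 50% at 20 µM, limit read from the data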;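 note: plate controls were DMSO wells with enzyme for no effect and wells lacking enzyme for full effect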
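Test system: SCP-1 phosphatase catalytic domain, residues 76-261; measured by: colorimetric phosphate reagent with accelerator and stabiliser, absorbance at 630 nm; timing: enzyme reaction 45 min at room temperature, colour 5 min, stabilisation 30 min; also added: Phosphorylated 17-residue peptide substrate; compound dosing: one concentration, 20 µM, with 1.0% DMSO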
STEP inh: blocks human striatal-enriched tyrosine phosphatase; P54829; recombinant STEP, OMFP fluorogenic substrate, fluorescence; inhibition, % at 20 µM; hit rate 0.25% among 360,000; AID 588621;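 active = inhibition at 20 µM, scaled per plate between control wells, above about 37%, limit read from the data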;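 note: 0% = DMSO with enzyme and substrate and 100% = substrate only without enzyme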
Target sequence (P54829 whole entry, looked up): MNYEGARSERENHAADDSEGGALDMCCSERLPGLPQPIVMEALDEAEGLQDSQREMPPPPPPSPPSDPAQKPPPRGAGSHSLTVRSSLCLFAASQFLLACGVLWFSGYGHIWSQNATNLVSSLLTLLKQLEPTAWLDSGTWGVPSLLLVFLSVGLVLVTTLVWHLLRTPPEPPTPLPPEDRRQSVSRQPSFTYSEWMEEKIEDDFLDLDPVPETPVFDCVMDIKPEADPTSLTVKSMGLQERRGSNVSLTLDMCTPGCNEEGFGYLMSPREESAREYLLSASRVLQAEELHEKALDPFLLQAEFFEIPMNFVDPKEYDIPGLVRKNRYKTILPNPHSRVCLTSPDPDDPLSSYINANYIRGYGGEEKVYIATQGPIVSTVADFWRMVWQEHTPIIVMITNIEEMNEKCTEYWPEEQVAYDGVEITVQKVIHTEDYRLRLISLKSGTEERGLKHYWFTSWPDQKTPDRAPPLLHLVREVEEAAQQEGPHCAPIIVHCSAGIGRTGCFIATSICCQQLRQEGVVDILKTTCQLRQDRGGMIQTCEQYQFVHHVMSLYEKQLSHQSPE
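System: STEP phosphatase, cell-free reaction; Buffer or medium: Bis-Tris pH 6.0 buffer with DTT, detergent; Incubation: 20 min at room temperature, dark; Measured by: fluorescence, 480/540 nm.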
DNMT1 block: DNMT1 (human) enzyme inhibition; P26358; DNMT1 molecular beacon, Hinp1I cleavage, fluorescence; inhibition (reported as % activation of signal), % at 10 µM; hit rate 0.83% among 360,000; in the data active = inhibition above about 50%
An asterisk follows results filed as active; / = no result given; + = active, no number.

SMILES	SUMO1 PPI mod	LMPTP inh	Rpn11 block	Scp-1 inhibitor	STEP inh	DNMT1 block
Cc1cc(N2CCN(C(=O)Oc3ccc([N+](=O)[O-])cc3)CC2)c2ccccc2n1	-22	51*	/	/	/	/
CC1CCN(C(=O)Cn2c3ccccc3c3nc4n(c(=O)c32)CCS4)CC1	-6	1	-8	-2	3	1
CN(CCc1ccccc1)C(=O)c1cccc(NC(=O)Cc2cccc([N+](=O)[O-])c2)c1	-19	1	8	-6	1	-2
CC1CCN(C(=O)CSc2nnc(-c3ccccc3F)o2)CC1	54*	-1	-2	-4	2	0
O=C1COC(c2ccccc2)=CN1Cc1ccccc1	0	0	-6	2	2	4
CCn1cc(C(=O)O)c(=O)c2cc(F)c(N3CCN(C(=S)NC(=O)c4ccc(F)c(F)c4)CC3)cc21	16	52*	1	6	2	9
CCOC(=O)c1cnc(SSc2ncc(C(=O)OCC)c(N)n2)nc1N	-2	78*	1	4	-3	3
Cc1cccc(C)c1NC(=O)c1ccc2sc([C@@H]3O[C@H](CO)[C@H](O)[C@H](O)[C@H]3O)nc2c1	0	-1	3	/	-5	6
CC(=O)N(/N=C1\Sc2ccccc2C1=O)c1cccc(C)c1	35	3	28	-4	-1	51*
N#Cc1c(N)c(C#N)c(-c2ccc3c(c2)OCO3)c2c1CCCC2	44*	4	9	-14	0	-7
O=C(/C=C/c1ccc(Br)o1)OCc1nc2ccsc2c(=O)[nH]1	120*	76*	/	86*	89*	104*
Cc1ccc(S(=O)(=O)NCCSCc2ccco2)cc1	-4	0	7	2	2	-5
N#Cc1cn(-c2ccccc2)nc1-c1ccccc1	45*	1	-11	20	-1	4
Cc1nc(N)nc(N)c1CCCc1ccc(Cl)c(Cl)c1	-3	64*	-3	-7	0	3
CC(Cn1cncn1)C(=O)N1CCN(S(=O)(=O)c2ccc(Cl)cc2)CC1 (stereo unspecified)	4	-1	-1	-7	-1	0
CCOC(=O)c1ccc(Nc2sc(C(=O)c3cccc([N+](=O)[O-])c3)c(N)c2C#N)cc1	53*	0	-5	1	-2	-11
O=C(Nc1ccccc1)c1cn2ccccc2n1	1	3	-7	-1	0	5
O=C(NCc1ccccc1)C(C1CC1)n1c(-c2cccs2)nc2ccccc21 (stereo unspecified)	5	0	/	/	/	/
NC(=O)c1ccc(NCCc2cccs2)cc1	39*	-1	-1	/	-1	-3
O=S(=O)(/C=C/C=C/S(=O)(=O)c1ccccc1)c1ccccc1	41*	0	0	0	1	14
CC1CCc2c(sc3ncn(CC(=O)N=Nc4c(O)[nH]c5ccccc45)c(=O)c23)C1 (stereo unspecified)	6	1	-16	18	3	54*
COc1cccc2c1C(=O)c1c(O)c3c(c(O)c1C2=O)C[C@@](O)(C(=O)CO)C[C@@H]3O[C@H]1C[C@H](N)[C@@H](O)[C@H](C)O1	97*	14	-60	-14	-4	-176
CN1C(=O)/C(=C/c2ccc(-c3ccccc3[N+](=O)[O-])o2)SC1=Nc1ccc(Cl)c(C(=O)O)c1	39*	2	-9	3	9	-10
C#CCOCCOCCOCCNc1nc(N2CCN(C(=O)[C@H](CCC(=O)O)n3cc([C@@H](N)[C@H](C)CC)nn3)CC2)nc(N2CCN(C(=O)[C@H](CCC(=O)O)n3cc([C@@H](N)CC(N)=O)nn3)CC2)n1	5	-3	-3	-4	2	9
CC(=O)c1c(C)[nH]c(C(=O)OCC(=O)Nc2ccc3[nH]c(=O)[nH]c3c2)c1C	61*	0	-7	-7	0	-13
SMILES	SUMO1 PPI mod	LMPTP inh	Rpn11 block	Scp-1 inhibitor	STEP inh	DNMT1 block
COc1cccc(NC(=O)[C@H](C)NC(=O)C2CCN(S(=O)(=O)c3ccc(C)cc3)CC2)c1	0	-2	-6	-7	-1	2
Brc1ccc2c(c1)C(c1ccc(N3CCOCC3)cc1)=NNC(c1cccs1)=N2	-6	4	/	3	-3	-13
O=S(=O)(O)c1cc(Cl)cc(N=Nc2ccc(O)cc2O)c1O	-14	50*	-18	73*	3	68*
Cc1ccc(-c2nc3c(c(=O)[nH]c(=O)n3Cc3ccccc3)n2Cc2ccccc2)o1	-1	2	20	-3	5	6
CN1c2ccccc2C(C)(C)C12C=Cc1cc(O)ccc1O2 (stereo unspecified)	-11	3	82*	-2	-4	-27
Nc1ccc(O)c2c1C(=O)c1ccccc1C2=O	13	73*	-126	80*	37*	89*
O=c1[nH]c2cc(Cl)ccc2n1-c1ccccc1	40*	2	-1	-13	-7	1
CCN(CC)C(=O)c1cc([N+](=O)[O-])cc2c1-c1ccc([N+](=O)[O-])cc1C2=C(C#N)C#N	-30	3	-1	-4	1	-26
Cc1c(C(=O)OCC2CCCO2)[nH]c2c1C(=O)CC(c1ccco1)C2 (stereo unspecified)	19	53*	-4	84*	3	98*
CC(/C=C1\SC(=S)N(NC(=O)c2ccc(C)cc2)C1=O)=C\c1ccccc1	7	2	3	0	2	4
O=C(COC(=O)c1ccco1)Nc1ccc2[nH]c(=O)[nH]c2c1	51*	0	-5	-5	-3	1
Cc1ccc(O)c(N=CC2=C(O)c3ccccc3C2=O)c1	15	4	11	-10	2	57*
CCN(CC)S(=O)(=O)c1cc(NC(=O)Cn2ncc(Cl)c(Cl)c2=O)ccc1C	-1	24	-19	89*	-1	50
O=[N+]([O-])c1ccc(NN=Cc2ccccc2O)nc1	-14	4	3	-18	1	-7
O=Cc1cccn1-c1c(C(=O)O)cnn1-c1ccccc1	42*	-1	4	6	-1	0
CCOc1ccccc1N1CCN(C(=O)NCc2ccc(C)cc2)CC1	0	1	-6	0	2	0
CN1CCN(C2=CC3=CC(=C(C#N)C#N)CCC3CC2)CC1 (stereo unspecified)	-254	17	/	-1	-199	+
COc1ccc(-n2nc3c(N4CCC(C(=O)NCCc5ccccc5C)CC4)nnc(C)c3c2C)cc1	-14	28	12	3	1	5
O=C1C=C(O)c2c(O)cc(O)c(O)c2C1=O	12	76*	-189	47	95*	12

Screening results (PubChem)
